Tested on: MS2 coat protein
Experiment: apparent Kd, MS2 coat protein; higher = weaker binding; RNA-MaP array; FMN 200 µM where present
Summary of the method: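 The apparent Kd is reported as the median of filtered per-cluster binding-curve fits. To get these curves, designs transcribed by stalled E. coli RNA polymerase on Illumina sequencing-chip clusters were titrated with SNAP-549-labelled MS2 coat protein from 0.7 or 1.5 nM, doubling to 3 µM. Titrations were run without and then with constant ligand in 100 mM Tris-HCl pH 7.5, 80 mM KCl, 4 mM MgCl2, BSA, DTT, yeast tRNA and Tween-20, and green signal was normalised to red-channel RNA signal and control-cluster median Fmax.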

[1] = designed as: ON switch for flavin mononucleotide, no ligand
[2] = ligand present: flavin mononucleotide, designed as: ON switch for flavin mononucleotide
[3] = designed as: OFF switch for flavin mononucleotide, no ligand
[4] = ligand present: flavin mononucleotide, designed as: OFF switch for flavin mononucleotide

| Sequence | apparent Kd [1] [nM] | apparent Kd [2] [nM] | apparent Kd [3] [nM] | apparent Kd [4] [nM] |
| --- | --- | --- | --- | --- |
| GUGUCUUGGGAGAAGGCCGUAUGCAAAGCAUACGGAGGAUAUUCAUACCGGAAACGGACAUGAGGAUCACCCAUGUGGCACAAA | 947 | 34.8 | – | – |
| UUACUCAUGUAAGGAUAUGCAGCCGAAACGGCUGCAGAAGGUACUAAAAUACAUGAGGAUCACCCAUGUCUUUUUAAUAUAGAC | 151 | 80.1 | – | – |
| UGUAAAUUAUUAAGUAAUUAGGCGAAGGAUAUAUAACAUGAGGAUCACCCAUGUACUAAAUUGAAGUAGAAGGUUGAACAUUUC | 14.5 | 12.9 | – | – |
| AGGUCAACCACAGGAUAUGGCUAGCAUAGCUAGCCAGAAGGGUGGUCGUAUCCAUGUAAAUACAUGAGGAUCACCCAUGUAUCC | 283 | 79.1 | – | – |
| CUCUAGUGAGGAUAUCAGUAGUAAAAAAAUAAAAUUACUACUGAGAAGGCACAUGAGGAUCACCCAUGUCUUUC | – | – | 87.1 | 46.5 |
| UCCUCACAUGAGGAUCACCCAUGUGAGGAUAUGGGCCCGGGCCCGUUCGGGCCCGGGCCCAGAAGGCACUGGGU | – | – | 42.1 | 19 |
| AUUAUUGACGUAGGAUAUUGUUACAUGAGGAUCACCCAUGUUAUUUGGGAACUAGGAAUAUUUUACAAGAAGGACGUUGUUAAA | 74.9 | 92.1 | – | – |
| UCCUUGUCCUGAGGAUAUCCGUGGUUACCGACAGGAGAAGGCAGGACAUGAGGAUCACCCAUGUACCCAGAAAACGUGCAGAGU | – | – | 133 | 210 |
| UAGAUCAAUACAGGAUAUGGUGACGCACAUGAGGAUCACCCAUGUCCGCAGCGUGCUCAGCACGCCCAGAAGGGUAUUGAUUCG | 786 | 80.1 | – | – |
| GUAGCUAUCGGAGGAUAUUCAUAUCGGAAACGGACAUGAGGAUCACCCAUGUGGCGAAAGCCUUGGGAGAAGGCCGAUAGCUAC | 144 | 9.42 | – | – |
| UUAAUUAACAAGAAGGCAUACAUGAGGAUCACCCAUGUUGUACAUGGAUAAUGAGGAUAUUGCUAAUAAUUAUUUUUCUUAAUU | – | – | 47.6 | 35.5 |
| AAAUUUAACGAAGGAUAUGGUGACAUGAGGAUCACCCAUGUUAAUUUUGUGAUCUUGUUUAAGUUCCAGAAGGUCGUAUACAUA | – | – | 210 | 600 |
| GUGCGAGCCACAGGAUAUCUACAAAUUUACUGUAGAGAAGGGUGACCUCGUGCACCACAUGAGGAUCACCCAUGUAACUAGGCG | 26.3 | 53 | – | – |
| CUCAUUAACAUGAGGAUCACCCAUGUUGGCCAGUCUCACACCAGAAGGCCCGUUGAGCACAGCAGGGAGGAUAUGGGUGACAUA | 309 | 211 | – | – |
| GUGUUACAUGAGGAUCACCCAUGUUGUUGUAGAUAAGGAUAUAUGGGAACGAGAGAAAUAAUAGAAGGUAUUAGGC | 71.2 | 67.7 | – | – |
| ACGGAACAUGAGGAUCACCCAUGUAUCUGAAAUAUGGACUCACAGGAUAUUCAGAGUUGCCAAUCGGAGAAGGGUGACUCCAGA | 25.5 | 17.2 | – | – |
| CCGCAUAAGCAGGAUAUCGUAUCGGAUACGAUACGAGAAGGGUUUACAUGAGGAUCACCCAUGUUCCUUAGCGG | – | – | 29.7 | 48.1 |
| GCACAUGAUACAGGAUAUGUUUUGGAUUUUAUAUGCAGUUAUAAUUUUUUGACAGAAGGGUAUACAUGAGGAUCACCCAUGUGC | – | – | 161 | 75 |
| AGAUAGUGGUGAGGAUAUCAGAAUAGAAAGAAAUGAGAAGGCGCACAUGAGGAUCACCCAUGUGAGGUCUUGAGACUACAUGGU | – | – | 20 | 22.1 |
| CGCCGACAUGAGGAUCACCCAUGUCACAUCUGGUCAGGAUAUGGUAUGAUUUGGCUAUUGCCAGAAGGGACCUCAG | 48.9 | 28 | – | – |
| AGAUUUAAUGAGGAUAUCGUAUUGGAUAUAGUGCGAGAAGGCAUUACAUGAGGAUCACCCAUGUUUUGUUGGGA | – | – | 31.8 | 74.1 |
| CACCGUUAGUGAGGAUAUAGUACAUGAGGAUCACCCAUGUAAUAAAUGAGAAUUUCGGAUGUAUGCUAGAAGGCACAAAUCGGC | – | – | 60.4 | 65.8 |
| UCGGCGCGAGGAUAUGCGGUUUGUGCUUUGGGCCCUGGCGUACAUGAGGAUCACCCAUGUAGAAGGCGUGUUGC | – | – | 21.3 | 21.3 |
| CACCGUUAGAGAGGAUAUCGUACAUGAGGAUCACCCAUGUAAUAAAUGAGAAUUUCGGAUGUAUGCGAGAAGGCUCGAAUCGGC | – | – | 53.4 | 40.7 |
| GUGCGGUGAGGAUAUACGUAGGUGAAAAUCUGUGUGUUCCUACAUGAGGAUCACCCAUGUAGAAGGCAUGGCAC | – | – | 148 | 45.3 |
| UAGCUUGACGCAGGAUAUCCAAGGCUGAAAUGAGGAGAAGGGCGCCAAACAUGAGGAUCACCCAUGUAUUAUGCAGGGUCCUCA | – | – | 362 | 180 |
| ACCUCACAUGAGGAUCACCCAUGUUAGGAUAUAUAAUCGUCGGCCUAGGGCCGGAGAUAUAGAAGGAGCAUAAC | – | – | 16.9 | 19.7 |
| AUAUAUAUAUCAGGAUAUGGACAGGCCUGUCCGUAUUGAGACAGUAACAUGAGGAUCACCCAUGUCCAGAAGGGAUAUAUAUAU | – | – | 51.5 | 59.2 |

| Sequence | apparent Kd [1] [nM] | apparent Kd [2] [nM] | apparent Kd [3] [nM] | apparent Kd [4] [nM] |
| --- | --- | --- | --- | --- |
| UCAUAUAUACAAGGAUAUCAAUGAUUUAUAGAUCCUACAUGAGGAUCACCCAUGUUUUUAUAUUUUGAGAAGGUGUAAUGUCUU | 218 | 254 | – | – |
| CAUAACGGCUGAGGAUAUUGAAUGUGCGUGGACAUGAGGAUCACCCAUGUUCAAGAAGGCAGCAAUUUACUUGGGUCUACCCGC | – | – | 40.9 | 309 |
| UACAGACAUGAGGAUCACCCAUGUGAGGAUAUCGAUAACAAUAAAAUAAUAUAAACAACGAGAAGGCACAGCAU | – | – | 57.4 | 73 |
| GUUAAUUAGUGAGGAUAUACAGAAAUUAAAACUGUAGAAGGCACAUUCCUCAAGACAUGAGGAUCACCCAUGUGAUAAUAAGAU | – | – | 35.2 | 127 |
| AUGCUAUACGAAGGAUAUGGUUACAUGAGGAUCACCCAUGUUAUGAUUGGGUACAUGAAAAGGUUCCAGAAGGUCGUAUAGCUA | – | – | 1210 | 736 |
| GUCAGCUCGUGAGGAUAUACAACACUGCUUCGGCAGUGUAUCAAGAUCACAUGAGGAUCACCCAUGUAGAAGGCACGAGCUGAU | – | – | 13.2 | 234 |
| GCGAUUUUGUAAGGAUAUACUCUGUGAUGAAGAGUAGAAGGUACUUACAUGAGGAUCACCCAUGUUUAACGAGAUACUAAUCGU | 42.1 | 21.2 | – | – |
| CGGUGCUGAGGAUAUACAUGAGGAUCACCCAUGUGUGCCAGCUAGAAGACUGGCACUUGUAGAAGGCAGUACUG | – | – | 11.4 | 20.5 |
| UUACAGUGCGGGUAGGAUAUGUAGGGUGGUACAUGAGGAUCACCCAUGUAUCCACCCUUCUACCGGCAGAAGGGCCUGUCACUGC | 17 | 13.5 | – | – |
| CGUGCGUAUGUGAGGAUAUGCUGGUCCUUGGAUCGGCAGAAGGCACAUGAGGAUCACCCAUGUGGUGUCGUGCA | – | – | 376 | 30.3 |
| CGAGGAGGAGUGAGGAUAUCGUGUUCGAAAGAACGUGAGAAGGCACAUGAGGAUCACCCAUGUGAUACUUUUCG | – | – | 13.6 | 28.8 |
| UUUAUAUAGUAAGGAUAUGUAUUAUUUUUUUCAACAGAAGGUACUGACAUGAGGAUCACCCAUGUUUUAGUGUGGGCAUGUAGU | – | – | 384 | 450 |
| GCACUGGAUGUAGGAUAUCAGGACGAUAAGUCCUGAGAAGGACAUGAGGAUCACCCAUGUGAUUAUACCAGUGCAAAUAAUAUA | – | – | 30.7 | 274 |
| UGCGGUAGAGGAUAUACGUAGAACUAGGUUCAUGUAAAACUACAUGAGGAUCACCCAUGUAGAAGGCUAUCGCU | – | – | 17 | 22.4 |
| GUCUUCCUAGGAUAUACAUGAGGAUCACCCAUGUACAGUUUCGUCAAAGGAUACUCGCGUAGAAGGAGGUGGAU | – | – | 26 | 50.7 |
| GGAUAGGACAUAGGAUAUACGUGCUAGAGAUACUAGCAAAAUUUCCUCACAUGAGGAUCACCCAUGUAGAAGGCUGUCCUAUCG | – | – | 6.73 | 24.5 |
| UGGUACUAGUGAGGAUAUGGGAAGAUACAUGAGGAUCACCCAUGUUUAAGAAUGCCGAGAGGCAACUAGAAGGCCCUAGUACCU | 388 | 35.8 | – | – |
| AACCAACAUGAGGAUCACCCAUGUCAACCCAAGCGAGGAUAUCCGAGAAUAACAAUGGGAGGAGAAGGCGCGACCU | 73.4 | 55.6 | – | – |
| GUUAACGCAUGAGGAUAUGCUCGCAUUUCAAGAGCAGAAGGUAUGUCUAUAGACAUGAGGAUCACCCAUGUAUUUAUCAUUGAA | 245 | 39.6 | – | – |
| GAUUAACAUGAGGAUCACCCAUGUGAGGAUAUGGACUGGCUCACUUUUCGAUUCCCGUCUAGAAGGCGCAUCUU | – | – | 39.3 | 55.6 |
| GGCACUGUAGGAUAUACAUGAACAAUUGGUAUCCUCAGUCCACAUGAGGAUCACCCAUGUAGAAGGAUAGAAAA | – | – | 58.6 | 46.1 |
| AUGCUUUUUGUAGGAUAUACAUACGGUACGUAUGUAGAAGGACAUGAGGAUCACCCAUGUAAAUUAUUAUUAAAUAUCAUACUU | – | – | 12.7 | 12.2 |
| UGGUACAUCAUAGGAUAUCGUGUGUAAACAUGAGGAUCACCCAUGUCAUACGAGAGUAUGUAGAUCGAGAAGGAUGAUGUACCU | 18.1 | 16.1 | – | – |
| CUGUAUCGGUCAGGAUAUGUGCGUAAACUGUGAACAGAAGGGACCGUACAUGAGGAUCACCCAUGUCCGGGACUCCUUAUGCCU | – | – | 18.1 | 22.2 |
| CGAUAACAUAGUUAUCAGUAACGGACAUGAGGAUCACCCAUGUAGGAUAUGUUACUCAACGAGUAACAGAAGGACAUGAGUCUU | – | – | 19.2 | 91.2 |
| UUGUUGUGUGGAGGAUAUACACUAAUUGUUAGCGUAGAAGGCCACAUGAGGAUCACCCAUGUCCGGGUUACUGCCUAAGGAGUG | – | – | 548 | 99.5 |
| AAUAACAGAGGAUAUACUAUUUUAUGUGUUUGUUGUUUUAAACAUGAGGAUCACCCAUGUAGAAGGCUGAGUAA | – | – | 24.3 | 30.4 |
